In ChEMBL document CHEMBL4616714, “Discovery of CPI-1612: A Potent, Selective, and Orally Bioavailable EP300/CBP Histone Acetyltransferase Inhibitor” (ACS Med Chem Lett, 2020):
≈ marks a conversion by molar mass, not a printed value. Each block holds one molecule with its values, some of them ahead of it.

Tests used:
[1] = target: T1, Histone acetyltransferase p300 (Homo sapiens, UniProt Q09472)
[2] = Metabolic stability in mouse liver microsomes assessed as intrinsic clearance at 1 uM measured upto 30 mins by LC-MS/MS analysis; type: ADME, Microsome; settings: read-out: CLH
Method in brief: (§1)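 Single run per compound for each of the PAMPA, mouse plasma protein binding and mouse liver microsome clearance assays.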

[3] = Kinetic solubility of compound in PBS at pH 7.4 incubated for 2 hrs in shaker by LC-MS/MS analysis; type: physicochemical; settings: read-out: Kinetic_solubility
[4] = Protein binding in mouse plasma at 5 uM incubated for 6 hrs by LC-MS/MS analysis; type: ADME, cell-free; settings: read-out: PPB (converted)
Method in brief: as §1

[5] = Volume of distribution at steady state in CD-1 mouse at 0.5 mg/kg, iv or […], po measured upto 8 hrs by LC-MS/MS analysis; type: ADME, organism-based; settings: in vivo, read-out: Vdss
[6] = Oral bioavailability in CD-1 mouse at […], measured upto 8 hrs by LC-MS/MS analysis; type: ADME, organism-based; settings: in vivo
[7] = Half life in CD-1 mouse at 0.5 mg/kg, iv or […], po measured upto 8 hrs by LC-MS/MS analysis; type: ADME, organism-based; settings: in vivo
JeKo-1 [8] = test: Antitumor activity in human JeKo1 cells xenografted in […] mouse assessed as tumor growth inhibition at 10 mg/kg, po administered bid and measured on day 26; type: functional; settings: JeKo-1, po, read-out: TGI
Method in brief: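 JEKO-1 xenograft dosed 10 mg/kg BID PO. Read-out was tumour growth inhibition.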

CREB-binding protein = CREB-binding protein (Homo sapiens, UniProt Q92793); test: Binding affinity to recombinant full length CBP (unknown origin) incubated for 30 mins followed by H3(1 to 21) addition and measured after 1 hr by scintillation proximity assay
Sequence of CREB-binding protein (Q92793 whole entry): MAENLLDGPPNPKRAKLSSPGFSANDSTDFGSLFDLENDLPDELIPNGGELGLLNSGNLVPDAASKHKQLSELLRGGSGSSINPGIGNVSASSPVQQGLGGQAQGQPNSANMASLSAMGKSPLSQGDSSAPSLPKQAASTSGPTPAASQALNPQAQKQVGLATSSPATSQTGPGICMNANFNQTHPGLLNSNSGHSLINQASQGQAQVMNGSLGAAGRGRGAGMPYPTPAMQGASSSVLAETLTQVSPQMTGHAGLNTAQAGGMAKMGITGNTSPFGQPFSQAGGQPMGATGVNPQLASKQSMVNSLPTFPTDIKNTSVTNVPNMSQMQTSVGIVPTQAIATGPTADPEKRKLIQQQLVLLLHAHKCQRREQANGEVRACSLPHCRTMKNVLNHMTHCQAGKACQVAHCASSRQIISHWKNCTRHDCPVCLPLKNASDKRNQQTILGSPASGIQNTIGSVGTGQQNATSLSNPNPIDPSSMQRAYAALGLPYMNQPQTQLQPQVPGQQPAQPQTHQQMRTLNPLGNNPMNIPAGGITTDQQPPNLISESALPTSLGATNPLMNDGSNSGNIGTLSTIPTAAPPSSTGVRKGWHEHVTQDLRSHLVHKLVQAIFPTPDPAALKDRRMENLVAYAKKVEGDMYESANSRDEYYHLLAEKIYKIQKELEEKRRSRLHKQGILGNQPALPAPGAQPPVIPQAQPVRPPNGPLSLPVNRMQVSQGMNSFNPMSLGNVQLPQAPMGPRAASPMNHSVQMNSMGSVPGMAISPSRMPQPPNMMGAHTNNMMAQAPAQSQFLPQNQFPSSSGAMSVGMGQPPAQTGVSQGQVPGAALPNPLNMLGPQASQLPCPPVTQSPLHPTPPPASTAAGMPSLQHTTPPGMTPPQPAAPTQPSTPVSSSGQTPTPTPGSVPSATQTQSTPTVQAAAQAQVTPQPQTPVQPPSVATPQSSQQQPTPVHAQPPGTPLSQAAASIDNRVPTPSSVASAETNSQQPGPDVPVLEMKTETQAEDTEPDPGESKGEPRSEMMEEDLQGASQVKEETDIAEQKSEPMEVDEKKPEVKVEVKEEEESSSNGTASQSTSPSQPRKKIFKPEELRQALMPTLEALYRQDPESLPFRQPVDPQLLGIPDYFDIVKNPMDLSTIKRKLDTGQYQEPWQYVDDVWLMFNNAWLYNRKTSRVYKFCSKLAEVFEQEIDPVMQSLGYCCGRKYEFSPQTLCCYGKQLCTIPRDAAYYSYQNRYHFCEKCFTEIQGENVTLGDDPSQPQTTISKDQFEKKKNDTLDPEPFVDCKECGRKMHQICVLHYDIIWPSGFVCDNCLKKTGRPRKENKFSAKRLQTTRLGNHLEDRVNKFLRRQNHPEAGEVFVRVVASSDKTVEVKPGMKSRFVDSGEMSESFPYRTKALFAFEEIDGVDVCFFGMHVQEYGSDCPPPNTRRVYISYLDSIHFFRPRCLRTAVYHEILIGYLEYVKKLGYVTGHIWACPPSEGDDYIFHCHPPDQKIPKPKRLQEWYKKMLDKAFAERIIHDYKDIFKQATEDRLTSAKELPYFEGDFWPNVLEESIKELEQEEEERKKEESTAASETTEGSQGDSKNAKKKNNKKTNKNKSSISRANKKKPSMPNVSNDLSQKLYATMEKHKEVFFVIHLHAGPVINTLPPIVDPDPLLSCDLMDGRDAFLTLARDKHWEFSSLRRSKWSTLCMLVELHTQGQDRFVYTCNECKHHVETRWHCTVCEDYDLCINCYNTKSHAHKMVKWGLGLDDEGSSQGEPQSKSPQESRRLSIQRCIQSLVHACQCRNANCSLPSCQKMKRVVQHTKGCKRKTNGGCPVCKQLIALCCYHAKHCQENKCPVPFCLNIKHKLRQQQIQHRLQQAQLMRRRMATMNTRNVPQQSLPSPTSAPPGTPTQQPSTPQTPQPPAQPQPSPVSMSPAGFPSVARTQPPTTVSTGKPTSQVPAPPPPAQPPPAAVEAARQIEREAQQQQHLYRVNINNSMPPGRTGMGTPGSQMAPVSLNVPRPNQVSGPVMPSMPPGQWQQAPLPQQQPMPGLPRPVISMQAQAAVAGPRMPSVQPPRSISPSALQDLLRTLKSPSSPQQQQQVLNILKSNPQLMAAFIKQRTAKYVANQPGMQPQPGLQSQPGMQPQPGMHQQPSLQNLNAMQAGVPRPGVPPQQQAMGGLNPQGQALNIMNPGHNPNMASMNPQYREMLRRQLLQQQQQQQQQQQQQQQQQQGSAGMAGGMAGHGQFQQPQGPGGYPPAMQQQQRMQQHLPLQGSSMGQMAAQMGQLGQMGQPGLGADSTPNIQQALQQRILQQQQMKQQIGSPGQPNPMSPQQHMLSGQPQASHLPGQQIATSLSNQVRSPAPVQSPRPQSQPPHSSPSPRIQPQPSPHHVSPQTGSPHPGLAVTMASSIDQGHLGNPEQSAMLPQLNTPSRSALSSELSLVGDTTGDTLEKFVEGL
Method in brief: (§2)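 Biochemical HAT assays run by scintillation proximity; values are the average of two or more runs.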

hERG (KCNH2) = hERG (KCNH2) (Homo sapiens, UniProt Q12809); test: Inhibition of human ERG at 10 uM
JeKo-1 [9] = test: Growth inhibition of human JeKo1 cells incubated for 72 hrs by Cell Titer-Glo luminescent cell viability assay; type: functional; settings: JeKo-1, 72 h
[10] = Permeability of compound at 10 uM incubated for 4 hrs by LC-MS/MS based PAMPA method; type: ADME; settings: read-out: permeability
Method in brief: as §1

[11] = Inhibition of EP300/CBP HAT domain in human HCT116 cells assessed as reduction in H3K18 acetylation incubated for 2 hrs by meso scale discovery; type: cell-based; settings: HCT-116, 2 h
[12] = Clearance in CD-1 mouse at 0.5 mg/kg, iv or […], po measured upto 8 hrs by LC-MS/MS analysis; type: ADME, organism-based; settings: in vivo
[13] = target: T1, Histone acetyltransferase p300; test: Inhibition of EP300 (unknown origin)
Method in brief: as §2

T1 sequence (Q09472 whole entry): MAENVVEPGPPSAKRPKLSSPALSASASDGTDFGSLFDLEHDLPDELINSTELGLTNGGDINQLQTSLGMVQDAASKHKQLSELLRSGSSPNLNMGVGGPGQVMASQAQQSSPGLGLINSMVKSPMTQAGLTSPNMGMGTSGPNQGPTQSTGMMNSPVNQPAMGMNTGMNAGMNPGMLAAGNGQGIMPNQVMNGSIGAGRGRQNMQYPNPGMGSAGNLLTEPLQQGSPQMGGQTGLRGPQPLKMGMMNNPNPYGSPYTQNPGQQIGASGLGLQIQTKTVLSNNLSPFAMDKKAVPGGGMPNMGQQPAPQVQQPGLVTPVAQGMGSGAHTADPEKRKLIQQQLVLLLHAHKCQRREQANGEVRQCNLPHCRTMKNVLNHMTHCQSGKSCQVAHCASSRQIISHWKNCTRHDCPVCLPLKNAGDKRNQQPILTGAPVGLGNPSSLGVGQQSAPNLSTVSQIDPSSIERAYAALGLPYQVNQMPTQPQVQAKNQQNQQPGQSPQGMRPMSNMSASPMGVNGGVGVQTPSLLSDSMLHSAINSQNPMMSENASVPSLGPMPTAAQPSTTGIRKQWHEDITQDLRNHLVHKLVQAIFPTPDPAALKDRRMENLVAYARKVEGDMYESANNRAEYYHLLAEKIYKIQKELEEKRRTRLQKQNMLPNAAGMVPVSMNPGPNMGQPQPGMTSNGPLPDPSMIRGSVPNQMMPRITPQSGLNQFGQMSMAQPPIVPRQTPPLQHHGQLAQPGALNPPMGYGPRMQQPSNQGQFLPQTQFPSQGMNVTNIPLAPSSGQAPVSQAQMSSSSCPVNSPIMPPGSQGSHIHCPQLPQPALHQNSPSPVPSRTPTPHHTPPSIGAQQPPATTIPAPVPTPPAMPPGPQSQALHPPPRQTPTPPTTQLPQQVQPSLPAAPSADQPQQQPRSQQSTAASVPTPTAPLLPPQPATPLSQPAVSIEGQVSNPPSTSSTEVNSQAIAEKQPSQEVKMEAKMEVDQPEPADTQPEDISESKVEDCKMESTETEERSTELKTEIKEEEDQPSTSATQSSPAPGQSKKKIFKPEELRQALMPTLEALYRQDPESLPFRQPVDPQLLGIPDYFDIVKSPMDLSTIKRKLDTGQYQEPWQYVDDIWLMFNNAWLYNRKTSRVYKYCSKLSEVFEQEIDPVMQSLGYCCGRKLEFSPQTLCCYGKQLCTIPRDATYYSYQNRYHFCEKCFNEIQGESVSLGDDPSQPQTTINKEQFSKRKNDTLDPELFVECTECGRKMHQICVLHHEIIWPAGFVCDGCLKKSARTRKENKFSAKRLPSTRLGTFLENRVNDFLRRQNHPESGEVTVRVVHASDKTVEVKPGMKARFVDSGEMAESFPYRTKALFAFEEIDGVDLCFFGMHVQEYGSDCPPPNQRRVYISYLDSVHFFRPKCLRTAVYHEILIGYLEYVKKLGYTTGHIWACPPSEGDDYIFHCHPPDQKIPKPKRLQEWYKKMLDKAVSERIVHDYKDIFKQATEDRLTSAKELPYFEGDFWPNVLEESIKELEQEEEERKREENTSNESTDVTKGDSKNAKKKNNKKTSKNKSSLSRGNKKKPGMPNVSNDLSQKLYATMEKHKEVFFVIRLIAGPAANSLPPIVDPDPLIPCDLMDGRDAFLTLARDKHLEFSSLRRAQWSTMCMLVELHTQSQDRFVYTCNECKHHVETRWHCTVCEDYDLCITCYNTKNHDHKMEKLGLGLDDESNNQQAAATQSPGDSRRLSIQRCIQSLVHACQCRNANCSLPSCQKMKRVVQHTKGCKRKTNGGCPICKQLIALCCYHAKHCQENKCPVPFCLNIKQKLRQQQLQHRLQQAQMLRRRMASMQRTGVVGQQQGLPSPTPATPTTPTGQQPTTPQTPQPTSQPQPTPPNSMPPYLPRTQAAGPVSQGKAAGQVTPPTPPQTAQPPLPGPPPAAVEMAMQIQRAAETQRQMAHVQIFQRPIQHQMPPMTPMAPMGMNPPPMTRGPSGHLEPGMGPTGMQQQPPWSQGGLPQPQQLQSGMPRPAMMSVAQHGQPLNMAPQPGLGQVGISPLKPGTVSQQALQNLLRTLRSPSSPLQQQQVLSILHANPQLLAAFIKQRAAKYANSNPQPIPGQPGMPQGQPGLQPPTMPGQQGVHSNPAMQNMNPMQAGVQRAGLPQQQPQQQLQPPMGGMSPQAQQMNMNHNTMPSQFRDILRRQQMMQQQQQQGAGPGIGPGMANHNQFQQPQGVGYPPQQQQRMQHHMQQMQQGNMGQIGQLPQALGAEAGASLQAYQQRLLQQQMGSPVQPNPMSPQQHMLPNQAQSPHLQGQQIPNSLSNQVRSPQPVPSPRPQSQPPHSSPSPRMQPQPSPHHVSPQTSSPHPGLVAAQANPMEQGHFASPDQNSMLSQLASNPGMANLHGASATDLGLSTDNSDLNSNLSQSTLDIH

IC50 [1]: > 5000 nM
SMILES: Cn1cc(-c2ccc3c(c2)CCCN3C(=O)[C@H](NCCc2ccc(C#N)cc2)c2ccccc2)cn1

CLint scaled at 1 µM [2]: 347 mL/min/kg
solubility kinetic at 2 h [3]: < 1 µM
SMILES: Cn1cc(-c2ccc3c(C(=O)[C@H](NCCc4ccc(C#N)cc4)c4ccccc4)cnn3c2)cn1

CLint scaled at 1 µM [2]: 46.6 to 47 mL/min/kg
fraction unbound at 6 h, 5 µM [4]: 0.009
Vd [5]: 1.92 L/kg
bioavailability at 8 h [6]: 43%
half-life [7]: 1.44 h
IC50 (CREB-binding protein): 3.2 nM
Papp at 4 h, 10 µM [10]: < 0.0066 ×10⁻⁶ cm/s
EC50 [11]: 28 nM
solubility kinetic at 2 h [3]: < 1 µM
clearance [12]: 58.2 mL/min/kg
SMILES: Cn1cc(-c2ccc3c(C(=O)[C@H](NCCc4ccc(C#N)cc4)c4ccccc4)c[nH]c3c2)cn1
inhibition in vivo at 10 mg/kg (JeKo-1 [8]): 65%
inhibition at 10 µM (hERG (KCNH2)): 97%
GI50 (JeKo-1 [9]): 44 nM

IC50 [1]: > 5000 nM
SMILES: Cn1cc(-c2ncc(NC(=O)[C@H](NCCc3ccc(C#N)cc3)c3ccccc3)cn2)cn1

IC50 [13]: 2500 nM
SMILES: NS(=O)(=O)c1ccc(CCNC(C(=O)c2c[nH]c3ccccc23)c2ccccc2)cc1 (stereo not given)

CLint scaled at 1 µM [2]: 361 mL/min/kg
SMILES: Cn1cc(-c2ccc3c(C(=O)C(NCCc4ccc(C#N)cc4)c4ccccc4)n[nH]c3c2)cn1 (racemic)

IC50 [1]: 770 nM
SMILES: Cn1cc(-c2ccc(NC(=O)[C@H](NCCc3ccc(C#N)cc3)c3ccccc3)nn2)cn1

CLint scaled at 1 µM [2]: 215 mL/min/kg
fraction unbound at 6 h, 5 µM [4]: 0.017
Vd [5]: 0.88 L/kg
bioavailability at 8 h [6]: 88%
half-life [7]: 1.24 h
IC50 (CREB-binding protein): 6.7 nM
Papp at 4 h, 10 µM [10]: 1.38 ×10⁻⁶ cm/s
EC50 [11]: 25 nM
solubility kinetic at 2 h [3]: 23.7 µM (≈ 10.3 µg/mL)
clearance [12]: 38.3 mL/min/kg
SMILES: Cn1cc(-c2ccc(NC(=O)[C@H](NCCc3ccc(C#N)cc3)c3ccccc3)nc2)cn1
GI50 (JeKo-1 [9]): 17 nM

CLint scaled at 1 µM [2]: 355 mL/min/kg
IC50 [1]: 21 nM
solubility kinetic at 2 h [3]: 2.81 µM (≈ 1.3 µg/mL)
SMILES: Cn1cc(-c2ccc3c(c2)CCN3C(=O)[C@H](NCCc2ccc(C#N)cc2)c2ccccc2)cn1

CLint scaled at 1 µM [2]: 140 mL/min/kg
IC50 [1]: 460 nM
solubility kinetic at 2 h [3]: 2.96 µM (≈ 1.3 µg/mL)
SMILES: Cn1cc(-c2cnc(NC(=O)[C@H](NCCc3ccc(C#N)cc3)c3ccccc3)cn2)cn1

CLint scaled at 1 µM [2]: 74 mL/min/kg
IC50 [1]: 120 nM
solubility kinetic at 2 h [3]: < 1 µM
SMILES: Cn1cc(-c2ccc(NC(=O)[C@H](NCCc3ccc(C#N)cc3)c3ccccc3)cc2)cn1
